Source: PubChem BioAssay AID493230 (Broad Institute, 2011)
Values joined by “and” are separate entries in the source; they are usually repeats but may differ in a detail not shown here. Identical values can stand only once. Active and inactive are the calls of the source.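 Rule for the calls: active = VEGF mRNA rise whose fitted curve reaches 40% activation within the highest concentration tested on that sample; inactive = the rest, including effects opposite to expected.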

How the values were obtained:
[1] = test system: U2OS VEGF mRNA induction, RT-PCR; test: activators raising VEGF transcript levels via HIF – cell-based, U2OS, RT-PCR, dry powder, set 3, orthogonal assay for HIF pathway activator project, dose response (AID 493230)
Summary of the method: (§1)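 Assay system – human osteosarcoma U2OS cells, endogenous VEGF-A mRNA · Input – 2,000 cells/well · Schedule – 24 h plating, then 24 h compound exposure at 37 °C · Technique – TaqMan RT-PCR, VEGF-A vs beta-actin · Control set – DMSO as negative control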

[2] = as above; conditions: U2OS VEGF mRNA induction, RT-PCR; at 38 µM (top of the series)
Summary of the method: as §1

Compound	AC40 [1]	activation [2]
O=C(NC1CCc2ccccc2C1)c1cc(-c2ccccc2)on1 (configuration not stated)	> 38 µM (inactive)	–
O=C(c1cc(-c2ccccc2)on1)N1CCC(N2CCOCC2)CC1	–	12.2% (inactive)
Cc1ccc(NC(=O)c2cc(-c3ccccc3)on2)cn1	–	4.97% (inactive)
C[C@@H](Nc1nc(-c2ccccn2)nnc1-c1ccccc1)c1ccccc1	1.45 µM	–
c1ccc(-c2nnc(-c3ccccn3)nc2NCC2CCCCC2)cc1	1.4 µM	–
Cc1ccc(CNc2nc(-c3ccccn3)nnc2-c2ccccc2)cc1C	0.83 µM	–
C[C@H](Nc1nc(-c2ccccn2)nnc1-c1ccccc1)C1CCCCC1	1.06 µM	–
Oc1ccc(CN2CCc3ccccc3C2)c2cccnc12	3.02 µM and 6.18 µM	–
CC1CN(Cc2ccc(O)c3ncccc23)CC(C)O1 (configuration not stated)	12.5 µM	–
OCCCNc1nc(-c2ccccn2)nnc1-c1ccccc1	8.68 µM	–
Cn1c(-c2ccccc2)cnc1Nc1nc(-c2ccccn2)nnc1-c1ccccc1	4.51 µM	–
c1ccc(-c2csc(Nc3nc(-c4ccccn4)nnc3-c3ccccc3)n2)cc1	0.495 µM	–
c1ccc(-c2nnc(-c3ccccn3)nc2NCCN2CCOCC2)cc1	7.65 µM	–
c1ccc(-c2nnc(-c3ccccn3)nc2N2CCN(c3ccncc3)CC2)cc1	2.91 µM	–
c1ccc(-c2nnc(-c3ccccn3)nc2NCc2ccccn2)cc1	4.1 µM	–
c1ccc(-c2nnc(-c3ccccn3)nc2NCC2CCOCC2)cc1	6.69 µM	–
CN(C)c1nc(-c2ccccn2)nnc1-c1ccccc1	6.76 µM	–
O=C(NCCCn1ccnc1)c1cc(-c2ccccc2)on1	17.2 µM	–
OCC1CCN(Cc2ccc(O)c3ncccc23)CC1	2.6 µM	–
O=C(Nc1ccc2ccccc2n1)c1cc(-c2ccccc2)on1	–	6.04% (inactive)
Oc1ccc(CN2CCC(Cc3ccccc3)CC2)c2cccnc12	6.73 µM	–
Cc1ccccc1CNC(=O)c1cc(-c2ccccc2)on1	> 38 µM (inactive)	–

Compound	AC40 [1]	activation [2]
c1ccc(-c2nnc(-c3ccccn3)nc2NCCCN2CCOCC2)cc1	6.44 µM	–
c1ccc(-c2cnc(Nc3nc(-c4ccccn4)nnc3-c3ccccc3)s2)cc1	0.433 µM	–
c1ccc(-c2nnc(-c3ccccn3)nc2NCc2cccnc2)cc1	3.44 µM	–
O=C(Nc1cnc2ccccc2c1)c1cc(-c2ccccc2)on1	–	4.77% (inactive)
c1ccc(-c2nnc(Nc3nc(-c4ccccn4)nnc3-c3ccccc3)s2)cc1	1.08 µM	–
C[C@@H](Nc1nc(-c2ccccn2)nnc1-c1ccccc1)C1CCCCC1	0.545 µM	–
COc1ccc(CNc2nc(-c3ccccn3)nnc2-c2ccccc2)cc1	1.24 µM	–
O=C(c1cc(-c2ccccc2)on1)N1CCN(c2ccncc2)CC1	35.8 µM	–
CC(C)(C)c1ccc(CNc2nc(-c3ccccn3)nnc2-c2ccccc2)cc1	0.401 µM	–
O=C(NC1Cc2ccccc2C1)c1cc(-c2ccccc2)on1	–	-6% (inactive)
CC(Nc1nc(-c2ccccn2)nnc1-c1ccccc1)c1ccccc1 (configuration not stated)	1.55 µM	–
CC(C)(C)CCNc1nc(-c2ccccn2)nnc1-c1ccccc1	0.782 µM and 0.753 µM	–
CN1CCN(c2nc(-c3ccccn3)nnc2-c2ccccc2)CC1	5.84 µM	–
CC(C)(C)OC(=O)N1CCN(Cc2ccc(O)c3ncccc23)CC1	9.12 µM	–
O=C(c1cc(-c2ccccc2)on1)N1CCC(N2CCCC2)CC1	–	5.5% (inactive)
Cc1cccc(NC(=O)c2cc(-c3ccccc3)on2)n1	> 38 µM (inactive)	–
CC(C)(C)CCNC(=O)c1cc(-c2ccccc2)on1	> 38 µM (inactive)	–
O=C(NCCCN1CCOCC1)c1cc(-c2ccccc2)on1	28 µM	–
O=C(NCCCO)c1cc(-c2ccccc2)on1	15.7 µM	–
CN(C)CCNC(=O)c1cc(-c2ccccc2)on1	–	-3.96% (inactive)
Cc1cccc(CNC(=O)c2cc(-c3ccccc3)on2)c1	–	9.8% (inactive)
O=C(Nc1nnc(-c2ccccc2)s1)c1cc(-c2ccccc2)on1	–	2.88% (inactive)

Compound	AC40 [1]	activation [2]
O=C(NCC1CC1)c1cc(-c2ccccc2)on1	24.9 µM	–
OCC1CCN(c2nc(-c3ccccn3)nnc2-c2ccccc2)CC1	10.9 µM	–
Cc1ccc(Nc2nc(-c3ccccn3)nnc2-c2ccccc2)cn1	4.94 µM	–
Cn1c(-c2ccccc2)cnc1NC(=O)c1cc(-c2ccccc2)on1	24.6 µM	–
c1ccc(-c2cccc(CNc3nc(-c4ccccn4)nnc3-c3ccccc3)c2)cc1	0.529 µM	–
Clc1cccc(CNc2nc(-c3ccccn3)nnc2-c2ccccc2)c1	0.953 µM	–
O=C(Nc1nc2ccccc2s1)c1cc(-c2ccccc2)on1	> 38 µM (inactive)	–
CN1CCN(C(=O)c2cc(-c3ccccc3)on2)CC1	–	-2.38% (inactive)
c1ccc(-c2nnc(-c3ccccn3)nc2Nc2cnc3ccccc3n2)cc1	1.48 µM	–
c1ccc(-c2nnc(-c3ccccn3)nc2N2CCC(N3CCOCC3)CC2)cc1	6.33 µM	–
Cc1ccc(CNC(=O)c2cc(-c3ccccc3)on2)cc1	–	-2.87% (inactive)
O=C(Nc1nc(-c2ccccc2)cs1)c1cc(-c2ccccc2)on1	–	12.2% (inactive)
C=CCNc1nc(-c2ccccn2)nnc1-c1ccccc1	4.08 µM	–
Cc1cccc(CNc2nc(-c3ccccn3)nnc2-c2ccccc2)c1	1.48 µM	–
O=C(NCC1CCCCC1)c1cc(-c2ccccc2)on1	–	5.37% (inactive)
c1ccc(-c2nnc(-c3ccccn3)nc2NCC2CC2)cc1	2.29 µM	–
c1ccc(-c2nnc(-c3ccccn3)nc2NCCc2ccccn2)cc1	6.47 µM	–
Cc1cccc(Nc2nc(-c3ccccn3)nnc2-c2ccccc2)n1	2.98 µM	–
Oc1ccc(CN2CCC3CCCCC3C2)c2cccnc12 (configuration not stated)	1.58 µM	–
Cc1ccc(CNc2nc(-c3ccccn3)nnc2-c2ccccc2)cc1	1.01 µM	–
O=C(Nc1cn2ccccc2n1)c1cc(-c2ccccc2)on1	5.31 µM	–
COc1ccccc1N1CCN(Cc2ccc(O)c3ncccc23)CC1	0.384 µM	–

Compound	AC40 [1]	activation [2]
O=C(Nc1ncc2ccccc2n1)c1cc(-c2ccccc2)on1	29.4 µM	–
O=C(c1cc(-c2ccccc2)on1)N1CCc2cccnc21	–	-0.596% (inactive)
Cn1c(NC(=O)c2cc(-c3ccccc3)on2)nc2ccccc21	–	-8.77% (inactive)
O=C(NCCN1CCOCC1)c1cc(-c2ccccc2)on1	29.1 µM	–
COc1cccc(CNc2nc(-c3ccccn3)nnc2-c2ccccc2)c1	1.21 µM	–
c1ccc(-c2nnc(-c3ccccn3)nc2Nc2nc3ccccc3s2)cc1	0.427 µM	–
Oc1ccc(CNC2CCc3ccccc32)c2cccnc12 (configuration not stated)	27.1 µM	–
c1ccc(CCNc2nc(-c3ccccn3)nnc2-c2ccccc2)cc1	5.17 µM	–
O=C(NCCN1CCCCC1)c1cc(-c2ccccc2)on1	–	2.31% (inactive)
c1ccc(CNc2nc(-c3ccccn3)nnc2-c2ccccc2)cc1	1.45 µM	–
c1ccc(-c2ccc(CNc3nc(-c4ccccn4)nnc3-c3ccccc3)cc2)cc1	0.276 µM	–
c1ccc(-c2nnc(-c3ccccn3)nc2N2CCC(C3CCCCC3)C2)cc1 (configuration not stated)	0.535 µM	–
O=C(c1cc(-c2ccccc2)on1)N1CCC(CO)CC1	–	2.91% (inactive)
N#CC1(c2ccccc2)CCN(Cc2ccc(O)c3ncccc23)CC1	31.9 µM	–
O=C(NCc1ccccc1)c1cc(-c2ccccc2)on1	–	-3.24% (inactive)
Oc1ccc(CNC2Cc3ccccc3C2)c2cccnc12	12.9 µM	–
O=C(Nc1ncc(-c2ccccc2)o1)c1cc(-c2ccccc2)on1	–	6.52% (inactive)
CCCCNC(=O)c1cc(-c2ccccc2)on1	25 µM	–
Cc1ccccc1CNc1nc(-c2ccccn2)nnc1-c1ccccc1	0.853 µM	–
O=C(NCCCCO)c1cc(-c2ccccc2)on1	9.04 µM	–
c1ccc(-c2nnc(-c3ccccn3)nc2N2CCC(c3ccccc3)C2)cc1 (configuration not stated)	1.05 µM	–
